ChEMBL document CHEMBL1124531, “Intercalating agents with covalent bond forming capability. A novel type of potential anticancer agents. 2. Derivatives of chrysophanol and emodin” (1989)
pIC50: −log10 of the molar value.

Legend:
Nucleic Acid [1] = experiment: Inhibitory activity against [3H]TdR incorporation into DNA in HL-60 cells during the initial 30-min period.; type: functional, cell-based; conditions: Homo sapiens
Outline: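 HL-60 cells (2.5 × 10^6/mL) preincubated 15 min with compound at four to six concentrations in 0.2% DMSO, then pulsed with [3H-methyl]TdR (1 μCi, 0.15 nmol/mL) for 30 min; radioactivity in isolated DNA fraction counted; compound-free DMSO control as reference.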

Nucleic Acid [2] = experiment: Ratio for human acute promyelocytic leukemia cells(HL-60) cell growth inhibition and [3H]TdR incorporation into DNA in HL-60 cells; type: functional, cell-based
HL-60 = experiment: Inhibitory activity against human acute promyelocytic leukemia cells(HL-60) cell growth on 72 hr of exposure of the compound.; type: functional; conditions: HL-60, 72 h, read-out: ID50 (the source's name)
L1210 = experiment: Inhibitory activity against murine L1210 leukemic cell growth; type: functional; conditions: Mus musculus, read-out: ID50 (the source's name)

| Structure (SMILES) | pIC50 (HL-60) | pIC50 (L1210) | ID50 (Nucleic Acid [1]) [µM] | Ratio (Nucleic Acid [2]) |
| --- | --- | --- | --- | --- |
| O=C1c2cccc(O)c2C(=O)c2c(O)cc(Cn3ccnc3)cc21 | 5.32 | 5.13 | 43 | 9 |
| COc1cc(C(Br)Br)cc2c1C(=O)c1c(O)cccc1C2=O | 7.22 | 10.38 | 13 | 217 |
| COc1cc(OC)c2c(c1)C(=O)c1cc(C)cc(OC)c1C2=O | 4.31 | 4.00 | 21 | 0.43 |
| COc1cc(O)c2c(c1)C(=O)c1cc(CNCCCl)cc(O)c1C2=O | 5.04 | 4.74 | 220 | 23.9 |
| COc1cc(O)c2c(c1)C(=O)c1cc(CN(CCO)CCO)cc(OC)c1C2=O | < 3.30 | 5.06 | 9.6 | 0.02 |
| COc1cc(O)c2c(c1)C(=O)c1cc(C(Br)Br)cc(OC)c1C2=O | 7.01 | 9.00 | 23 | 237 |
| CCNCc1cc(OC)c2c(c1)C(=O)c1cc(OC)cc(OC)c1C2=O | 4.77 | 5.01 | 13 | 0.76 |
| COc1cc(O)c2c(c1)C(=O)c1cc(CN(CCO)CCO)cc(O)c1C2=O | 5.18 | 4.85 | 45 | 5.2 |
| COc1cc(OC)c2c(c1)C(=O)c1cc(CN(CCCl)CCCl)cc(OC)c1C2=O | 5.70 | 5.57 | 8.9 | 4.5 |
| COc1cc(CN(CCCl)CCCl)cc2c1C(=O)c1c(O)cccc1C2=O | 6.41 |  | 15 | 38.5 |
| COc1cc(CN(CCO)CCO)cc2c1C(=O)c1c(O)cccc1C2=O | 4.68 | < 4.62 | 89 | 4.2 |
| COc1cc(O)c2c(c1)C(=O)c1cc(CN(CCCl)CCCl)cc(O)c1C2=O | 6.21 |  | 12 | 19.7 |
| COc1cc(OC)c2c(c1)C(=O)c1cc(CNCCCl)cc(OC)c1C2=O | 5.24 | 4.49 | 18 | 3.1 |
| COc1cccc2c1C(=O)c1c(OC)cc(CNCCCl)cc1C2=O | 4.07 | 4.59 | 19 | 0.22 |
| CCN(CC)Cc1cc(OC)c2c(c1)C(=O)c1cccc(OC)c1C2=O | 4.52 | 3.89 | 19 | 6.3 |
| COc1cc(OC)c2c(c1)C(=O)c1cc(CBr)cc(OC)c1C2=O | 4.08 | 6.17 | 12 | 0.14 |

| Structure (SMILES) | pIC50 (HL-60) | pIC50 (L1210) | ID50 (Nucleic Acid [1]) [µM] | Ratio (Nucleic Acid [2]) |
| --- | --- | --- | --- | --- |
| CC(C)NC(=O)OCCN(CCOC(=O)NC(C)C)Cc1cc(O)c2c(c1)C(=O)c1cccc(O)c1C2=O | 4.57 | 4.57 | 17 | 0.63 |
| CCCCNCc1cc(O)c2c(c1)C(=O)c1cccc(O)c1C2=O | 5.39 | 5.34 | 25 | 6.1 |
| O=C1c2cccc(O)c2C(=O)c2c(O)cc(CN(CCO)CCO)cc21 | 5.48 | 5.23 | 14 | 4.2 |
| COc1cccc2c1C(=O)c1c(OC)cc(CNCCO)cc1C2=O | 4.26 | 3.85 | 46 | 0.84 |
| COc1cc(O)c2c(c1)C(=O)c1cc(CN(CCCl)CCCl)cc(OC)c1C2=O | 6.28 | 5.48 | 5.4 | 10.4 |
| CN(C)Cc1cc(O)c2c(c1)C(=O)c1cccc(O)c1C2=O | 5.57 | 5.66 | 9.3 | 3.3 |
| CCN(CC)Cc1cc(O)c2c(c1)C(=O)c1cccc(O)c1C2=O | 5.74 | 5.55 | 14 | 7.8 |
| O=C1c2cccc(O)c2C(=O)c2c(O)cc(CN(CCCl)CCCl)cc21 | 6.74 |  | 69 | 383 |
| CCN(CC)Cc1cc(OC)c2c(c1)C(=O)c1cccc(O)c1C2=O | 5.28 | 4.92 | 14 | 2.7 |
| COc1cccc2c1C(=O)c1c(OC)cc(CN(CCCl)CCCl)cc1C2=O | 5.74 | 4.89 | 14 | 7.8 |
| CCN(CC)Cc1cc(O)c2c(c1)C(=O)c1cc(OC)cc(O)c1C2=O | 5.47 | 5.92 | 35 | 10.3 |
| O=C1c2cccc(O)c2C(=O)c2c(O)cc(CNCCO)cc21 |  | 6.80 | 15 | 17.4 |
| O=C1c2cccc(O)c2C(=O)c2c(O)cc(CNCCCl)cc21 | 5.12 | 5.15 | 39 | 5.2 |
| NCc1cc(O)c2c(c1)C(=O)c1cccc(O)c1C2=O | 4.96 | 5.07 | 25 | 2.3 |
| O=C1c2cccc(O)c2C(=O)c2c(O)cc(C(Br)Br)cc21 | 5.60 | 6.36 | 39 | 15.6 |
| COc1cccc2c1C(=O)c1c(OC)cc(C)cc1C2=O |  | 4.55 | 19 | 1.9 |

The next lines start with results.

| pIC50 (HL-60) | pIC50 (L1210) | Structure (SMILES) | ID50 (Nucleic Acid [1]) [µM] | Ratio (Nucleic Acid [2]) |
| --- | --- | --- | --- | --- |
| 4.60 | 4.23 | COc1cc(O)c2c(c1)C(=O)c1cc(CBr)cc(O)c1C2=O | 340 | 13.6 |
| 5.80 | 6.30 | COc1cc(O)c2c(c1)C(=O)c1cc(CNCCO)cc(O)c1C2=O | 12 | 7.5 |
| 4.00 | < 4.57 | COc1cc(OC)c2c(c1)C(=O)c1cc(CN(CCO)CCO)cc(OC)c1C2=O | 17 | 0.17 |
| 5.22 | 4.39 | COc1cc(OC)c2c(c1)C(=O)c1cc(C(Br)Br)cc(OC)c1C2=O | 58 | 9.7 |
| 3.31 | < 4.30 | COc1cccc2c1C(=O)c1c(OC)cc(CN(CCO)CCO)cc1C2=O | 14 | 0.03 |
| 3.68 | < 4.74 | CNC(=O)OCCN(CCOC(=O)NC)Cc1cc(O)c2c(c1)C(=O)c1cccc(O)c1C2=O | 28 | 0.13 |
| 5.77 | 7.17 | COc1cc(O)c2c(c1)C(=O)c1cc(CBr)cc(OC)c1C2=O | 70 | 41 |
| 4.92 | 4.05 | CNC(=O)OCCN(CCOC(=O)NC)Cc1cc(OC)c2c(c1)C(=O)c1cccc(O)c1C2=O | 12 | 1 |
| 6.72 | 9.00 | COc1cc(O)c2c(c1)C(=O)c1cc(C(Br)Br)cc(O)c1C2=O | 110 | 579 |
| 5.68 | 6.14 | CCNCc1cc(O)c2c(c1)C(=O)c1cc(OC)cc(O)c1C2=O | 13 | 6.2 |
| 5.49 | 6.17 | O=C1c2cccc(O)c2C(=O)c2c(O)cc(CNCCCO)cc21 | 16 | 5 |
| 5.15 | 5.07 | O=C1c2cccc(O)c2C(=O)c2c(O)cc(CBr)cc21 | 16 | 2.3 |
| 3.96 | 4.77 | COc1cc(OC)c2c(c1)C(=O)c1cc(CNCCO)cc(OC)c1C2=O | 26 | 0.24 |
| 5.68 | 6.05 | COc1cccc2c1C(=O)c1c(OC)cc(C(Br)Br)cc1C2=O | 9 | 4.3 |
| 5.36 | 5.04 | COc1cccc2c1C(=O)c1c(OC)cc(CBr)cc1C2=O | 11 | 2.5 |
| 5.17 | 5.16 | CCN(CC)Cc1cc(OC)c2c(c1)C(=O)c1cc(OC)cc(O)c1C2=O | 180 | 26.9 |
| 5.15 | 5.06 | COc1cc(CBr)cc2c1C(=O)c1c(O)cccc1C2=O | 12 | 1.7 |
| 5.68 | 5.80 | O=C1c2cccc(O)c2C(=O)c2c(O)cc(CN3CCCC3)cc21 | 10 | 4.8 |
| 5.06 | 6.11 | CCNCc1cc(O)c2c(c1)C(=O)c1cccc(O)c1C2=O | 18 | 2.1 |
| 5.02 | 4.14 | CNC(=O)OCCN(CCOC(=O)NC)Cc1cc(OC)c2c(c1)C(=O)c1cccc(OC)c1C2=O | 9.4 | 0.99 |
| 4.32 | 5.92 | CCNCc1cc(OC)c2c(c1)C(=O)c1cccc(OC)c1C2=O | 29 | 0.6 |
| 5.10 | 5.16 | CCN(CC)Cc1cc(OC)c2c(c1)C(=O)c1cc(OC)cc(OC)c1C2=O | 4.2 | 0.53 |
| 5.55 | 5.40 | O=C1c2cccc(O)c2C(=O)c2c(O)cc(CN3CCCCC3)cc21 | 63 | 22.5 |
